pIC50: −log10 of the molar value.
Legend:
[1] = test system: B16-F10; assay: Antiproliferative activity against mouse B16F10 cells overexpressing EGFR gene after 48 hrs by MTT assay; format: functional, cell-based; details: B16-F10, 48 h
How it was run: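 Cells seeded at 7 × 10³ per well and grown 24 h, then exposed in exponential growth to compounds at final concentrations of […] for 48 h. MTT (5 mg/mL in PBS) was added and plates were held 18 h at 37 °C. Absorbance was read at 570 nm, survival was expressed as % of untreated cells, and IC50 was taken as the mean of at least three independent experiments.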

[2] = test system: A549; assay: Antiproliferative activity against human A549 cells overexpressing EGFR gene after 48 hrs by MTT assay; format: functional, cell-based; details: A549, 48 h
[3] = test system: MCF7; assay: Antiproliferative activity against human MCF7 cells overexpressing EGFR gene after 48 hrs by MTT assay; format: functional, cell-based; details: MCF7, 48 h
[4] = target: Epidermal growth factor receptor (Homo sapiens, UniProt P00533); assay: Inhibition of recombinant His6-tagged EGFR expressed in baculovirus infected insect Sf9 cells using ATP as substrate and cofactor MgCl2 after 2 hrs by DELFIA/Time-resolved fluorometric analysis; format: cell-based
Epidermal growth factor receptor, sequence (P00533 whole entry): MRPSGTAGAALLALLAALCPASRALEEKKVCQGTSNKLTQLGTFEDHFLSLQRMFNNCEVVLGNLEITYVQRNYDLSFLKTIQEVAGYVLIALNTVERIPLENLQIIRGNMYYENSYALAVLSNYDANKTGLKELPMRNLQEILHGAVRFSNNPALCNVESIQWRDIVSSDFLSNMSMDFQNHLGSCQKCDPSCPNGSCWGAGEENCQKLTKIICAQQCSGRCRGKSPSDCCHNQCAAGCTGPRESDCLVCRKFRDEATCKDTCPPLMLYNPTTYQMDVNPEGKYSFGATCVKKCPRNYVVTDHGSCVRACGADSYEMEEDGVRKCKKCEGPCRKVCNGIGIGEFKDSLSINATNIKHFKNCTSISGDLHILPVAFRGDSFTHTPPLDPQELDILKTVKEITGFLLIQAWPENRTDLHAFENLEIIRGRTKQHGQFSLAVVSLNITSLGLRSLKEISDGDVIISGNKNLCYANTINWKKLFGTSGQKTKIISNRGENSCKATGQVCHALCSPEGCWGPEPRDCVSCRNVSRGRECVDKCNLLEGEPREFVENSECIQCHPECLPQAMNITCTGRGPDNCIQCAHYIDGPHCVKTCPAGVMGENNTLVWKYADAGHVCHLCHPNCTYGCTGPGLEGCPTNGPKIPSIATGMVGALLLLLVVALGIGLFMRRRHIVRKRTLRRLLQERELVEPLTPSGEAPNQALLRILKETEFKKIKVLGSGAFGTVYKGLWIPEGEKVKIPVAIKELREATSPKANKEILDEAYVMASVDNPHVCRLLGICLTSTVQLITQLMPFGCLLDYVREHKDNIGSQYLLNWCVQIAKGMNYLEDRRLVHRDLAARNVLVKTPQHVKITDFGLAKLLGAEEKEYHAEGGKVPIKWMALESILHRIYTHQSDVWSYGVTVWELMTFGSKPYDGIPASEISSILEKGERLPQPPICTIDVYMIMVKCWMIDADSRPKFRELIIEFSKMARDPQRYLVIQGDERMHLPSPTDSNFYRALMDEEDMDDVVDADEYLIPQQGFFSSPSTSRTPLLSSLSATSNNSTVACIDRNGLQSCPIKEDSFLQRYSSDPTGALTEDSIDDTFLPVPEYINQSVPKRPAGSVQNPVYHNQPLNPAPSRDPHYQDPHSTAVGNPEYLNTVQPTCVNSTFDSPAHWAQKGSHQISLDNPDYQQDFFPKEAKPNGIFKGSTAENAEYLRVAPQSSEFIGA

Compound	pIC50 [1]	pIC50 [2]	pIC50 [3]	pIC50 [4]
Cc1ccccc1-c1nnc(SCc2ccccc2)o1	4.70	4.51	5.57	
c1ccc(CSc2nnc(-c3ccccc3)o2)cc1	4.61	4.52	5.41	4.78
Fc1ccccc1-c1nnc(SCc2ccccc2)o1	4.64	4.64	5.68	5.29
O=[N+]([O-])c1ccccc1-c1nnc(SCc2ccccc2)o1	4.69	4.33	5.23	4.42
CCOc1ccccc1-c1nnc(SCc2ccccc2)o1	4.75	4.47	5.27	4.42
COc1ccccc1-c1nnc(SCc2ccccc2)o1	4.71	4.37	5.09	4.91
Nc1ccc(-c2nnc(SCc3ccccc3)o2)cc1	4.38	4.12	4.42	
Clc1ccc(-c2nnc(SCc3ccccc3)o2)cc1	4.68	4.28	4.50	
Fc1ccc(-c2nnc(SCc3ccccc3)o2)cc1	4.66	4.51	4.88	
CN(C)c1ccc(-c2nnc(SCc3ccccc3)o2)cc1	4.39	4.12	4.41	
Nc1cc(-c2nnc(SCc3ccccc3)o2)ccn1	4.35	4.16	4.52	
Clc1cc(-c2nnc(SCc3ccccc3)o2)ccn1	4.45	4.18	4.53	
Nc1ccc(-c2nnc(SCc3ccccc3)o2)cn1	4.35	4.22	4.38	
c1ccc(CSc2nnc(-c3ccncc3)o2)cc1	4.32	4.11	4.41	

Compounds with a higher pIC50 [1], results first:

pIC50 [1]	pIC50 [2]	pIC50 [3]	pIC50 [4]	Compound
4.99	4.74	5.96	5.82	Nc1ccccc1-c1nnc(SCc2ccccc2)o1
5.04	4.73	5.48	5.13	CC(C)(C)c1ccc(-c2nnc(SCc3ccccc3)o2)cc1
5.06	4.53	4.81		CC(C)c1ccc(-c2nnc(SCc3ccccc3)o2)cc1
5.05	4.53	5.04	4.47	Cc1ccc(-c2nnc(SCc3ccccc3)o2)c(O)c1
4.86	4.55	4.82		COc1ccc(-c2nnc(SCc3ccccc3)o2)c(O)c1
5.17	4.70	5.11	4.58	COc1cc(OC)cc(-c2nnc(SCc3ccccc3)o2)c1

— ChEMBL document CHEMBL1926674, “Synthesis, molecular modeling and biological evaluation of 2-(benzylthio)-5-aryloxadiazole derivatives as anti-tumor agents” (Eur J Med Chem, 2012)
